ChEMBL document CHEMBL5715960, “Epigenetic Co-Deregulation of EZH2/TET1 is a Senescence-Countering, Actionable Vulnerability in Triple-Negative Breast Cancer” (Theranostics, 2019)
Active and inactive are the calls of the source. No cut-off for these calls is given here.

Assays:
[1] = test system: MDA-MB-436; test: Effect on human MDA-MB-436 cells assessed as apoptotic phenotype by measuring increase in p53 expression level at 2 uM in presence of adriamycin by immunoblot analysis; assay type: functional, cell-based
Procedure, shortened: (§1)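 Immunoblot of cell lysates after 0.05 µg/ml adriamycin alone, with 2 µM GSK343, or DMSO. α-Tubulin and total H3 used as loading controls.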

[2] = test system: MCF7; test: Effect on human MCF7 cells assessed as increase in TET2 transcription by qRT-PCR analysis; assay type: functional, cell-based
Procedure, shortened: (§2)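 qRT-PCR of TET1, TET2 and TET3 transcripts in breast cancer cells exposed to GSK343 (2 µM unless otherwise indicated), shown relative to DMSO-treated cells. Mean ± SD, triplicate unless stated.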

[3] = test system: SK-BR-3; test: Cytotoxicity against human SK-BR-3 cells assessed as increase in cell death at 10 uM for 2 days by Guava viacount assay; assay type: toxicity, cell-based; settings: sk-br-3, 48 h, time 2 day
Procedure, shortened: (§3)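 Cells plated at 2 × 10^4 (24-well) or 1 × 10^5 (12-well), exposed to a range of GSK343 concentrations for 2 days against DMSO solvent control; cell number and viability read by Guava ViaCount flow cytometry, relative to DMSO. Triplicate; mean ± SD.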

[4] = test system: MDA-MB-231; test: Effect on human MDA-MB-231 cells assessed as apoptotic phenotype by measuring increase in p53 expression level at 2 uM in presence of adriamycin by immunoblot analysis; assay type: functional, cell-based; procedure, shortened: as §1
[5] = test system: MDA-MB-231; test: Upregulation of TP53 gene in human MDA-MB-231 cells at 2 uM by qRT-PCR analysis; assay type: functional, cell-based
Procedure, shortened: (§4)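 Relative transcript levels measured by qRT-PCR in cells treated with 2 µM inhibitor, normalised to DMSO-treated control cells. Triplicate experiments unless stated otherwise; mean ± SD reported; unpaired two-tailed Student's t-test at p < 0.05.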

[6] = test system: MCF7; test: Antiproliferative activity against human MCF7 cells assessed as increase in global H3K9me3 expression level by immunoblot analysis; assay type: toxicity, cell-based
Procedure, shortened: (§5)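 Cells exposed to GSK343 at 2 µM (standard level unless stated otherwise), lysed and immunoblotted; α-tubulin and total H3 as loading controls.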

[7] = test system: BT-474; test: Upregulation of CDKN1A gene in human BT-474 cells at 2 uM by qRT-PCR analysis; assay type: functional, cell-based; procedure, shortened: as §4
[8] = test system: MDA-MB-436; test: Downregulation of EZH2 protein expression in human MDA-MB-436 cells at 2 uM for 2 days by immunoblot analysis; assay type: functional, cell-based; settings: time 2.0 day
[9] = test system: MCF7; test: Induction of cell cycle arrest in human MCF7 cells assessed as accumulation of cells at G1 phase measured at 2 uM by BrdU/PI staining based flow cytometric analysis (reference value: 65.2%); assay type: functional
[10] = test system: MDA-MB-231; test: Effect on human MDA-MB-231 cells assessed as apoptotic phenotype by measuring increase in PUMA expression level at 2 uM in presence of adriamycin by immunoblot analysis; assay type: functional, cell-based; procedure, shortened: as §1
[11] = test system: MDA-MB-231; test: Effect on human MDA-MB-231 cells expressing shTET1 assessed as increase in p21 cascade by immunoblot analysis; assay type: functional, cell-based
[12] = test system: MDA-MB-231; test: Effect on human MDA-MB-231 cells assessed as apoptotic phenotype by measuring increase in BIM expression level at 2 uM in presence of adriamycin by immunoblot analysis; assay type: functional, cell-based; procedure, shortened: as §1
[13] = test system: BT-474; test: Induction of cell cycle arrest in human BT-474 cells assessed as accumulation of cells at S phase measured at 2 uM by BrdU/PI staining based flow cytometric analysis (reference value: 28.6%); assay type: functional
[14] = test system: MCF7; test: Effect on human MCF7 cells assessed as increase in TET1 transcription by qRT-PCR analysis; assay type: functional, cell-based; procedure, shortened: as §2
[15] = test system: MDA-MB-436; test: Antiproliferative activity in human MDA-MB-436 cells expressing vector assessed as increase in SA-beta-gal positive cells by SA-beta-gal staining analysis (reference value: 10.3+/-3.7%); assay type: functional
[16] = test system: MDA-MB-231; test: Effect on human MDA-MB-231 cells assessed as increase in TET1 transcription by qRT-PCR analysis; assay type: functional, cell-based; procedure, shortened: as §2
[17] = test system: MDA-MB-231; test: Induction of apoptosis in human MDA-MB-231 cells assessed as decrease in accumulation of cells at S phase in presence of adriamycin by BrdU/PI-based cell cycle analysis; assay type: functional
Procedure, shortened: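 Cell cycle by BrdU/PI staining and flow cytometry, giving G1, S and G2 fractions. Cells received 0.005 µg/ml adriamycin with or without 2 µM GSK343, or DMSO. Mean ± SD.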

[18] = test system: BT-474; test: Induction of cell cycle arrest in human BT-474 cells assessed as accumulation of cells at G1 phase measured at 2 uM by BrdU/PI staining based flow cytometric analysis (reference value: 60.8%); assay type: functional
[19] = test system: MDA-MB-436; test: Antiproliferative activity in human MDA-MB-436 cells assessed as increase in SA-beta-gal positive cells at 2 uM for 5 days by SA-beta-gal staining analysis; assay type: functional, cell-based; settings: time 5.0 day
Procedure, shortened: (§6)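 GSK343 2 µM or DMSO for 5 days, then chromogenic SA-β-gal staining and counting of positive cells. Triplicate; mean ± SD.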

[20] = test system: MDA-MB-436; test: Effect on human MDA-MB-436 cells assessed as apoptotic phenotype by measuring increase in BIM expression level at 2 uM in presence of adriamycin by immunoblot analysis; assay type: functional, cell-based; procedure, shortened: as §1
[21] = test system: MDA-MB-231; test: Downregulation of EZH2 protein expression in human MDA-MB-231 cells at 2 uM for 2 days by immunoblot analysis; assay type: functional, cell-based; settings: time 2.0 day
[22] = test system: MCF7; test: Induction of cell cycle arrest in human MCF7 cells assessed as accumulation of cells at S phase measured at 2 uM by BrdU/PI staining based flow cytometric analysis (reference value: 27.7%); assay type: functional
[23] = test system: MDA-MB-231; test: Antiproliferative activity against human MDA-MB-231 cells assessed as downregulation of cyclin A by immunoblot analysis; assay type: functional, cell-based; procedure, shortened: as §5
[24] = test system: MDA-MB-436; test: Downregulation of EZH2 in human MDA-MB-436 cells at 2 uM for 2 days by immunoblot analysis; assay type: functional, cell-based; settings: time 2.0 day
[25] = test system: MDA-MB-453; test: Antiproliferative activity against human MDA-MB-453 cells assessed as increase in cell death at 10 uM for 2 days by Guava viacount assay; assay type: functional, cell-based; settings: time 2.0 day; procedure, shortened: as §3
[26] = test system: MDA-MB-231; test: Downregulation of E2F1 in human MDA-MB-231 cells at 2 uM for 2 days by immunoblot analysis; assay type: functional, cell-based; settings: time 2.0 day
[27] = test system: MDA-MB-231; test: In vivo activation of p53 expression in Crl:NU-Foxn1-nu/nu mouse xenografted with human MDA-MB-231 cells at 5 mg/kg, ip in presence of adriamycin treated for 21 days; assay type: functional, organism-based; settings: time 21.0 day
[28] = test system: MDA-MB-231; test: Effect on human MDA-MB-231 cells expressing shTET1 assessed as increase in H3K9me3 cascade by immunoblot analysis; assay type: functional, cell-based
[29] = test system: MDA-MB-231; test: Upregulation of CDKN1A gene in human MDA-MB-231 cells at 2 uM by qRT-PCR analysis; assay type: functional, cell-based; procedure, shortened: as §4
[30] = test system: MDA-MB-453; test: Antiproliferative activity in human MDA-MB-453 cells assessed as increase in SA-beta-gal positive cells at 2 uM for 5 days by SA-beta-gal staining analysis; assay type: functional, cell-based; settings: time 5.0 day; procedure, shortened: as §6
[31] = test system: MDA-MB-231; test: Antiproliferative activity in human MDA-MB-231 cells assessed as increase in C12FDG based fluorescent SA-beta-gal positive cells at 2 uM in presence of adriamycin by FACS analysis; assay type: functional, cell-based
Procedure, shortened: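 Cells given 0.005 µg/ml adriamycin with or without 2 µM GSK343, or DMSO; SA-β-gal activity detected with C12FDG fluorescent substrate by flow cytometry, reported as percent positive cells. Mean ± SD.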

CCCc1cc(C)[nH]c(=O)c1CNC(=O)c1cc(-c2ccnc(N3CCN(C)CC3)c2)cc2c1cnn2C(C)C
Activity [1]: Active | Activity [2]: inactive | Activity [3]: Non-Toxic | Activity [4]: Active | Activity [5]: Active | Activity [6]: Non-Toxic | Activity [7]: inactive | Activity [8]: Active | Activity [9]: 66.1% | Activity [10]: Active | Activity [11]: inactive | Activity [12]: Active | Activity [13]: 26.8% | Activity [14]: inactive | Activity [15]: 46.4% | Activity [16]: Active | Activity [17]: Active | Activity [18]: 56.8% | Activity [19]: Active | Activity [20]: Active | Activity [21]: Active | Activity [22]: 22.8% | Activity [23]: Active | Activity [24]: Active | Activity [25]: Active | Activity [26]: Active | Activity [27]: Active | Activity [28]: inactive | Activity [29]: Active | Activity [30]: Active | Activity [31]: Active
